Test results from ChEMBL document CHEMBL1142240, “Lissoclibadins 4-7, polysulfur aromatic alkaloids from the Indonesian ascidian Lissoclinum cf. badium” (J Nat Prod, 2007).
Active and inactive are the calls of the source. The rule behind the calls is not given here.

Assays:
[1] = Inhibition of colony formation in Chinese hamster V79 cells; assay type: functional, cell-based; conditions: Cricetulus griseus
In short: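 Compound added in DMSO at 0.01–10 μM, then 4 further days of incubation. Colonies counted; relative plating efficiency taken as colony number in sample dish over control dish; EC50 derived.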

Staphylococcus aureus [2] = assay: Antimicrobial activity against Staphylococcus aureus IAM 12544T at 20 ug/disk; assay type: functional; conditions: read-out: IZ
Mucor hiemalis [3] = assay: Antimicrobial activity against Mucor hiemalis IAM 6088 at 50 ug/disk; assay type: functional; conditions: for zone of inhibition at 50 µg/disc: read-out: IZ
Staphylococcus aureus [4] = assay: Antimicrobial activity against Staphylococcus aureus IAM 12544T at 50 ug/disk; assay type: functional; conditions: read-out: IZ
Escherichia coli [5] = assay: Antimicrobial activity against Escherichia coli IAM 12119T at 50 ug/disk; assay type: functional; conditions: read-out: IZ
Mucor hiemalis [6] = assay: Antimicrobial activity against Mucor hiemalis IAM 6088 at 20 ug/disk; assay type: functional; conditions: read-out: IZ
Escherichia coli [7] = assay: Antimicrobial activity against Escherichia coli IAM 12119T at 20 ug/disk; assay type: functional; conditions: read-out: IZ
Saccharomyces cerevisiae [8] = assay: Antimicrobial activity against Saccharomyces cerevisiae IAM 1438T at 20 ug/disk; assay type: functional; conditions: read-out: IZ
Saccharomyces cerevisiae [9] = assay: Antimicrobial activity against Saccharomyces cerevisiae IAM 1438T at 50 ug/disk; assay type: functional; conditions: read-out: IZ

| Structure (SMILES) | EC50 [1] [nM] | zone of inhibition at 20 µg/disc (Staphylococcus aureus [2]) [mm] | Activity (Mucor hiemalis [3]) | zone of inhibition at 50 µg/disc (Staphylococcus aureus [4]) [mm] | zone of inhibition at 50 µg/disc (Escherichia coli [5]) [mm] | zone of inhibition at 50 µg/disc (Mucor hiemalis [3]) [mm] | zone of inhibition at 20 µg/disc (Mucor hiemalis [6]) [mm] | zone of inhibition at 20 µg/disc (Escherichia coli [7]) [mm] | zone of inhibition at 20 µg/disc (Saccharomyces cerevisiae [8]) [mm] | zone of inhibition at 50 µg/disc (Saccharomyces cerevisiae [9]) [mm] |
| --- | --- | --- | --- | --- | --- | --- | --- | --- | --- | --- |
| COc1c(OC)c2c(c(CCN(C)C)c1SC)Sc1c(CCN(C)C)c(SC)c(OC)c(OC)c1S2 [LISSOCLINOTOXIN E] | 270 |  |  |  |  |  |  |  |  |  |
| COc1cc(CCN(C)C)c2sc3c(O)c(OC)cc(CCN(C)C)c3ssc2c1O [LISSOCLIBADIN 4] | 710 | 10.8 | inactive | 13.1 | 15.7 |  |  |  |  |  |
| COc1c(SC)c(CCN(C)C)c2sc3c(CCN(C)C)c(SC)c(OC)c(OC)c3ssc2c1OC [LISSOCLINOTOXIN F] | 280 |  |  |  |  | 18 | 10.5 |  |  |  |
| COc1c(OC)c2c(c(CCN(C)C)c1SC)SSS2 | 190 |  |  | 10.3 | 17.8 | 23 | 17.4 | 14.4 |  | 11.8 |
| COc1cc(CCN(C)C)c2c(c1O)Sc1c(CCN(C)C)c(SC)c(OC)c(OC)c1S2 [LISSOCLIBADIN 6] | 60 | 10 |  | 13.8 | 10.8 |  |  |  |  | 7.8 |

Now from value to compound, other results behind:

| EC50 [1] [nM] | Structure (SMILES) | zone of inhibition at 20 µg/disc (Staphylococcus aureus [2]) [mm] | Activity (Mucor hiemalis [3]) | zone of inhibition at 50 µg/disc (Staphylococcus aureus [4]) [mm] | zone of inhibition at 50 µg/disc (Escherichia coli [5]) [mm] | zone of inhibition at 50 µg/disc (Mucor hiemalis [3]) [mm] | zone of inhibition at 20 µg/disc (Mucor hiemalis [6]) [mm] | zone of inhibition at 20 µg/disc (Escherichia coli [7]) [mm] | zone of inhibition at 20 µg/disc (Saccharomyces cerevisiae [8]) [mm] | zone of inhibition at 50 µg/disc (Saccharomyces cerevisiae [9]) [mm] |
| --- | --- | --- | --- | --- | --- | --- | --- | --- | --- | --- |
| 200 | COc1c(OC)c2c(c(CCN(C)C)c1SC)SSc1c(CCN(C)C)c(SC)c(OC)c(OC)c1Sc1c(OC)c(OC)c(SC)c(CCN(C)C)c1S2 [LISSOCLIBADIN 1] |  |  |  |  |  |  |  |  |  |
| 150 | COc1c(OC)c2c(c(CCN(C)C)c1SC)SSSSS2 |  |  | 14.2 | 17.1 | 26.2 | 19.6 | 13.1 | 10.5 | 15.2 |
| 340 | COc1c(OC)c2c(c(CCN(C)C)c1SC)Sc1c(OC)c(OC)c(SC)c(CCN(C)C)c1S2 [LISSOCLIBADIN 3] |  |  |  |  |  |  |  |  |  |
| 80 | COc1c(SC)c(CCN(C)C)c2sc3c(OC)c(OC)c(SC)c(CCN(C)C)c3ssc2c1OC [LISSOCLIBADIN 2] |  |  |  |  | 13.8 |  |  |  |  |
| 170 | COc1cc(CCN(C)C)c2c(c1O)SSc1c(CCN(C)C)cc(OC)c(O)c1SS2 [LISSOCLIBADIN 7] | 9.4 |  | 13.1 | 9.9 |  |  |  |  | 16.8 |
| 60 | COc1cc(CCN(C)C)c2sc3c(OC)c(OC)c(SC)c(CCN(C)C)c3ssc2c1O [LISSOCLIBADIN 5] | 9 |  | 15.8 | 11.6 |  |  |  |  | 6.2 |
